# Article PMC11959935 (Acta Pharmaceutica Sinica. B, 2025)
# Legend:
# [1] = tested on: GL261 glioma allograft; experiment: PET imaging of orthotopic GL261 glioma allograft mouse models; format: in vivo
# Method in brief: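 Mice under isoflurane (1.5%, 0.4 L/min) in a stereotactic frame received mouse GL261 glioma cells (suspension 1 × 10^5 cells/mL) through a drilled hole by Hamilton syringe; controls received PBS. After 10 days, tumours were confirmed by T2-weighted MRI and [18F]FET PET (11.1 MBq), then the radiotracer was given i.v. T/N ratio was lesion SUV over contralateral normal brain.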
# [2] = tested on: epileptic focus; experiment: Pilot clinical PET imaging in a patient with temporal lobe epilepsy; format: in vivo, human
Compound,T/N ratio [1],SUVmean in epileptic focus [2]
"N[C@@H](Cc1ccc(OCC[18F])cc1)C(=O)O [[^18F]FET, ^18F-fluoro-ethyl-tyrosine]",1.17 ± 0.02,–
CCOC(=O)c1ncn2c1CN(C)C(=O)c1cc([18F])ccc1-2 [[^18F]FMZ],–,0.54 ± 0.28
